In ChEMBL document CHEMBL3856258, “Phosphonate-based irreversible inhibitors of human γ-glutamyl transpeptidase (GGT). GGsTop is a non-toxic and highly selective inhibitor with critical electrostatic interaction with an active-site residue Lys562 for enhanced inhibitory activity” (Bioorg Med Chem, 2016):

How the values were obtained:
[1] = Cytotoxicity against CHL cells assessed as growth rate at 13.5 ug/ml after 24 hrs in absence of S9 fraction by MTT assay relative to control; format: toxicity, cell-based, Cricetulus griseus; settings: chinese hamster, read-out: Activity
[2] = Cytotoxicity against CHL cells assessed as number of cells with numerical aberrations at 3300 ug/ml after 24 hrs by Giemsa staining-based microscopic analysis relative to control; format: toxicity, cell-based, Cricetulus griseus; settings: chinese hamster
Salmonella typhimurium [3] = experiment: Genotoxicity in Salmonella typhimurium TA1535 assessed as number of revertant colonies per plate at 556 ug/plate after 20 mins in absence of S9 fraction by Ames test (reference value: 15); format: toxicity, organism-based; settings: salmonella enterica subsp. enterica serovar typhimurium
[4] = Cytotoxicity against CHL cells assessed as structural aberrations at 3300 ug/ml preincubated for 6 hrs followed by 18 hrs incubation in fresh medium in absence of S9 fraction by Giemsa-staining-based microscopic analysis; format: toxicity, cell-based, Cricetulus griseus; settings: chinese hamster
Salmonella typhimurium [5] = experiment: Genotoxicity in Salmonella typhimurium TA98 assessed as number of revertant colonies per plate at 556 ug/plate after 20 mins in absence of S9 fraction by Ames test (reference value: 21); format: toxicity, organism-based; settings: salmonella enterica subsp. enterica serovar typhimurium
[6] = Cytotoxicity against human CCD-1059SK cells assessed as reduction in cell viability up to 1 mM after 24 hrs by neutral red method; format: toxicity, cell-based
Outline: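 CCD-1059SK skin fibroblasts, passages 10–20, grown in DMEM with 10% FBS at 37 °C under 5% CO2. Pre-incubated 24 h after plating, then exposed 24 h to 0, 10, 100 or 1000 µM, diluted into medium from distilled water. Viability read by Neutral Red assay.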

[7] = Cytotoxicity against CHL cells assessed as growth rate at 2.16 ug/ml preincubated for 6 hrs followed by 18 hrs incubation in fresh medium in absence of S9 fraction by MTT assay relative to control; format: toxicity, cell-based, Cricetulus griseus; settings: chinese hamster, read-out: Activity
[8] = Cytotoxicity against CHL cells assessed as number of cells with numerical aberrations at 1650 ug/ml preincubated for 6 hrs followed by 18 hrs incubation in fresh medium in absence of S9 fraction by Giemsa-staining-based microscopic analysis relative to control; format: toxicity, cell-based, Cricetulus griseus; settings: chinese hamster
Salmonella typhimurium [9] = experiment: Genotoxicity in Salmonella typhimurium TA1537 assessed as number of revertant colonies per plate at 185 ug/plate after 20 mins in absence of S9 fraction by Ames test (reference value: 9); format: toxicity, organism-based; settings: salmonella enterica subsp. enterica serovar typhimurium
[10] = Cytotoxicity against CHL cells assessed as growth rate at 528 ug/ml preincubated for 6 hrs followed by 18 hrs incubation in fresh medium in absence of S9 fraction by MTT assay relative to control; format: toxicity, cell-based, Cricetulus griseus; settings: chinese hamster, read-out: Activity
[11] = Cytotoxicity against CHL cells assessed as structural aberrations at 3300 ug/ml preincubated for 6 hrs followed by 18 hrs incubation in fresh medium in presence of S9 fraction by Giemsa-staining-based microscopic analysis; format: toxicity, cell-based, Cricetulus griseus; settings: chinese hamster
Salmonella typhimurium [12] = experiment: Genotoxicity in Salmonella typhimurium TA1535 assessed as number of revertant colonies per plate at 61.7 ug/plate after 20 mins in absence of S9 fraction by Ames test (reference value: 15); format: toxicity, organism-based; settings: salmonella enterica subsp. enterica serovar typhimurium
Salmonella typhimurium [13] = experiment: Genotoxicity in Salmonella typhimurium TA98 assessed as number of revertant colonies per plate at 556 ug/plate after 20 mins in presence of S9 fraction by Ames test (reference value: 26); format: toxicity, organism-based; settings: salmonella enterica subsp. enterica serovar typhimurium
[14] = Cytotoxicity against human CCD-1059SK cells assessed as morphological change up to 1 mM after 24 hrs by inverted microscopic analysis; format: toxicity, cell-based
Outline: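 Human skin fibroblasts (CCD-1059SK), passages 10–20, grown in DMEM with 10% FBS and antibiotics at 37 °C under 5% CO2. Plated at 3 × 10^4 cells/mL on chamber slides and pre-incubated 24 h. Then exposed 24 h to 0, 5, 10, 20, 50 or 1000 µM in DMEM (from aqueous solution); water-only control. Morphology checked by inverted microscopy.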

Salmonella typhimurium [15] = experiment: Genotoxicity in Salmonella typhimurium TA1535 assessed as number of revertant colonies per plate at 5000 ug/plate after 20 mins in absence of S9 fraction by Ames test (reference value: 15); format: toxicity, organism-based; settings: salmonella enterica subsp. enterica serovar typhimurium
Salmonella typhimurium [16] = experiment: Genotoxicity in Salmonella typhimurium TA1537 assessed as number of revertant colonies per plate at 5000 ug/plate after 20 mins in absence of S9 fraction by Ames test (reference value: 9); format: toxicity, organism-based; settings: salmonella enterica subsp. enterica serovar typhimurium
[17] = Cytotoxicity against CHL cells assessed as growth rate at 5.41 ug/ml preincubated for 6 hrs followed by 18 hrs incubation in fresh medium in presence of S9 fraction by MTT assay relative to control; format: toxicity, cell-based, Cricetulus griseus; settings: chinese hamster, read-out: Activity
[18] = Cytotoxicity against CHL cells assessed as growth rate at 3300 ug/ml after 24 hrs in absence of S9 fraction by MTT assay relative to control; format: toxicity, cell-based, Cricetulus griseus; settings: chinese hamster, read-out: Activity
Salmonella typhimurium [19] = experiment: Genotoxicity in Salmonella typhimurium TA100 assessed as number of revertant colonies per plate at 5000 ug/plate after 20 mins in presence of S9 fraction by Ames test (reference value: 142); format: toxicity, organism-based; settings: salmonella enterica subsp. enterica serovar typhimurium
[20] = Cytotoxicity against CHL cells assessed as growth rate at 13.5 ug/ml preincubated for 6 hrs followed by 18 hrs incubation in fresh medium in absence of S9 fraction by MTT assay relative to control; format: toxicity, cell-based, Cricetulus griseus; settings: chinese hamster, read-out: Activity
[21] = Cytotoxicity against CHL cells assessed as number of cells with numerical aberrations at 3300 ug/ml preincubated for 6 hrs followed by 18 hrs incubation in fresh medium in absence of S9 fraction by Giemsa-staining-based microscopic analysis relative to control; format: toxicity, cell-based, Cricetulus griseus; settings: chinese hamster
[22] = Cytotoxicity against CHL cells assessed as number of cells with numerical aberrations at 825 ug/ml preincubated for 6 hrs followed by 18 hrs incubation in fresh medium in absence of S9 fraction by Giemsa-staining-based microscopic analysis relative to control; format: toxicity, cell-based, Cricetulus griseus; settings: chinese hamster
Salmonella typhimurium [23] = experiment: Genotoxicity in Salmonella typhimurium TA1535 assessed as number of revertant colonies per plate at 5000 ug/plate after 20 mins in presence of S9 fraction by Ames test (reference value: 13); format: toxicity, organism-based; settings: salmonella enterica subsp. enterica serovar typhimurium
Salmonella typhimurium [24] = experiment: Genotoxicity in Salmonella typhimurium TA98 assessed as number of revertant colonies per plate at 61.7 ug/plate after 20 mins in absence of S9 fraction by Ames test (reference value: 21); format: toxicity, organism-based; settings: salmonella enterica subsp. enterica serovar typhimurium
Salmonella typhimurium [25] = experiment: Genotoxicity in Salmonella typhimurium TA1537 assessed as number of revertant colonies per plate at 20.6 ug/plate after 20 mins in absence of S9 fraction by Ames test (reference value: 9); format: toxicity, organism-based; settings: salmonella enterica subsp. enterica serovar typhimurium
Salmonella typhimurium [26] = experiment: Genotoxicity in Salmonella typhimurium TA1537 assessed as number of revertant colonies per plate at 5000 ug/plate after 20 mins in presence of S9 fraction by Ames test (reference value: 15); format: toxicity, organism-based; settings: salmonella enterica subsp. enterica serovar typhimurium
[27] = Cytotoxicity against CHL cells assessed as structural aberrations at 825 ug/ml after 24 hrs by Giemsa-staining-based microscopic analysis; format: toxicity, cell-based, Cricetulus griseus; settings: chinese hamster
[28] = Cytotoxicity against CHL cells assessed as structural aberrations at 1650 ug/ml preincubated for 6 hrs followed by 18 hrs incubation in fresh medium in absence of S9 fraction by Giemsa-staining-based microscopic analysis; format: toxicity, cell-based, Cricetulus griseus; settings: chinese hamster
Salmonella typhimurium [29] = experiment: Genotoxicity in Salmonella typhimurium TA98 assessed as number of revertant colonies per plate at 20.6 ug/plate after 20 mins in absence of S9 fraction by Ames test (reference value: 21); format: toxicity, organism-based; settings: salmonella enterica subsp. enterica serovar typhimurium
[30] = Cytotoxicity against CHL cells assessed as chromatid gap at 3300 ug/ml preincubated for 6 hrs followed by 18 hrs incubation in fresh medium in absence of S9 fraction by Giemsa-staining-based microscopic analysis; format: toxicity, cell-based, Cricetulus griseus; settings: chinese hamster

With `COP(=O)(CCC(N)C(=O)O)Oc1cccc(CC(=O)O)c1` (stereo not given) the viability at 24 h, 13.5 ug/ml [1] was 103%, the Activity [2] was 0% and the Activity (Salmonella typhimurium [3]) was 8. The Activity [4] was 1%, the Activity (Salmonella typhimurium [5]) was 29 and the Activity [6] was “Non-Toxic”. The viability at 18 h, 2.16 ug/ml [7] was 103%, the Activity [8] was 0% and the Activity (Salmonella typhimurium [9]) was 12. The viability at 18 h, 528 ug/ml [10] was 101%, the Activity [11] was 1% and the Activity (Salmonella typhimurium [12]) was 8. The Activity (Salmonella typhimurium [13]) was 28, the Activity [14] was “Non-Toxic” and the Activity (Salmonella typhimurium [15]) was 13. For the same compound, the Activity (Salmonella typhimurium [16]) was 9, the viability at 18 h, 5.41 ug/ml [17] was 102% and the viability at 24 h, 3300 ug/ml [18] was 79.5%. It also gave an Activity (Salmonella typhimurium [19]) of 125, a viability at 18 h, 13.5 ug/ml [20] of 100% and an Activity [21] of 0%. The Activity [22] was 0%, the Activity (Salmonella typhimurium [23]) was 11 and the Activity (Salmonella typhimurium [24]) was 23. For the same compound, the Activity (Salmonella typhimurium [25]) was 9, the Activity (Salmonella typhimurium [26]) was 17 and the Activity [27] was 0%. For the same compound, the Activity [28] was 0%, the Activity (Salmonella typhimurium [29]) was 21 and the Activity [30] was 0%.
